The results in this text go back to ChEMBL document CHEMBL1136028, “Design and synthesis of orally bioavailable inhibitors of inducible nitric oxide synthase. Part 1: synthesis and biological evaluation of dihydropyridin-2-imines” (Bioorg Med Chem Lett, 2002).

One assay concerns the target T1, Nitric oxide synthase 3 (Homo sapiens, UniProt P29474).
T1 sequence (P29474 whole entry): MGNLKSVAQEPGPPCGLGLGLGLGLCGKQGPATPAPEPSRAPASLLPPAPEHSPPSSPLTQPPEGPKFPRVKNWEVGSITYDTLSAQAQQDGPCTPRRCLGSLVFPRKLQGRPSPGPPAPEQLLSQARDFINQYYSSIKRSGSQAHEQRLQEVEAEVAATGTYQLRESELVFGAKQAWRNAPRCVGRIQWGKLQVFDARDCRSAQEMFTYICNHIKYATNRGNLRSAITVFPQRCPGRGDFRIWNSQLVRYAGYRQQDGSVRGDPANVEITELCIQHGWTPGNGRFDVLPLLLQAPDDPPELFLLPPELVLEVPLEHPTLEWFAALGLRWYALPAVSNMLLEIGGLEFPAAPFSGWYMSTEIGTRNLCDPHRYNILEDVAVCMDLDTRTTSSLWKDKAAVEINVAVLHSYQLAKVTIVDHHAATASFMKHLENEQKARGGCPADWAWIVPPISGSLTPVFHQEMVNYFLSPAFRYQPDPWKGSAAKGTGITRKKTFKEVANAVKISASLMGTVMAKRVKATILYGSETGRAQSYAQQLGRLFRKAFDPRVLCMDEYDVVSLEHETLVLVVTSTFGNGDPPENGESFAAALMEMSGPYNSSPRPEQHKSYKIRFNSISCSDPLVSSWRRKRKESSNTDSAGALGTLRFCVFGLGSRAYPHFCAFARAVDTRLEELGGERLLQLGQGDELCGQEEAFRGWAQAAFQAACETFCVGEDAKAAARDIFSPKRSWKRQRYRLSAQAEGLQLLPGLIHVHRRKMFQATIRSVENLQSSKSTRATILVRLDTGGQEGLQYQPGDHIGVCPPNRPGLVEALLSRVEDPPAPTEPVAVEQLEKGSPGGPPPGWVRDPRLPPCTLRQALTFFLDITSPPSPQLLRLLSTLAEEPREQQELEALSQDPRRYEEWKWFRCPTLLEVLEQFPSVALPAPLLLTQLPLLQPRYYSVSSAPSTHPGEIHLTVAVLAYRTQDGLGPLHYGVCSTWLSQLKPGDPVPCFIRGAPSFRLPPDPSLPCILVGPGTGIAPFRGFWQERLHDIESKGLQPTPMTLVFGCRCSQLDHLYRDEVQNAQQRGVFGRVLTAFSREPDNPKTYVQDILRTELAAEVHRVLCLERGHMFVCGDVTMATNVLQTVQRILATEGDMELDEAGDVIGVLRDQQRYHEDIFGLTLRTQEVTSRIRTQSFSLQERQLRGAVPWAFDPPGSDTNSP
Kind of assay: Inhibition of human endothelial Nitric Oxide Synthase expressed in Sf-21 cells. More on the design: species or system Sf21. The method in brief: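 Human eNOS was overexpressed in Sf-21 insect cells by infection with baculovirus carrying heNOS cDNA, then partially purified on 2',5'-ADP-Sepharose. Activity was read as [14C]-L-arginine to L-citrulline conversion at several inhibitor and L-arginine levels. Ki and mode of inhibition came from Dixon and Lineweaver–Burk plots.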

Assay [1] has as its target T2, Nitric oxide synthase 3 (Homo sapiens) (UniProt P29474).
T2 sequence (whole entry): T1 sequence (P29474 whole entry)
Kind of assay: Selectivity was evaluated as the rate of the IC50 values for Endothelial Nitric Oxide Synthase and Inducible nitric oxide synthase.

The target in assay [2] is T3, Nitric oxide synthase, inducible (Homo sapiens, UniProt P35228). Kind of assay: Concentration required to inhibit Inducible nitric oxide synthase over expressed in A549 cells. Format: cell-based. The method in brief:
(§1)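 Human iNOS was induced in A549 cells by LPS plus cytokines (10 ng/mL TNF-a, 5 ng/mL IL-1b, 100 ng/mL interferon-g), then partially purified on 2',5'-ADP-Sepharose. Activity was read as conversion of [14C]-L-arginine to L-citrulline at several inhibitor and L-arginine levels. Ki and mode of inhibition came from Dixon and Lineweaver–Burk plots.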

The target of assay [3] is T4, Nitric oxide synthase, inducible (Mus musculus, UniProt P29477).
T4 sequence (P29477 whole entry): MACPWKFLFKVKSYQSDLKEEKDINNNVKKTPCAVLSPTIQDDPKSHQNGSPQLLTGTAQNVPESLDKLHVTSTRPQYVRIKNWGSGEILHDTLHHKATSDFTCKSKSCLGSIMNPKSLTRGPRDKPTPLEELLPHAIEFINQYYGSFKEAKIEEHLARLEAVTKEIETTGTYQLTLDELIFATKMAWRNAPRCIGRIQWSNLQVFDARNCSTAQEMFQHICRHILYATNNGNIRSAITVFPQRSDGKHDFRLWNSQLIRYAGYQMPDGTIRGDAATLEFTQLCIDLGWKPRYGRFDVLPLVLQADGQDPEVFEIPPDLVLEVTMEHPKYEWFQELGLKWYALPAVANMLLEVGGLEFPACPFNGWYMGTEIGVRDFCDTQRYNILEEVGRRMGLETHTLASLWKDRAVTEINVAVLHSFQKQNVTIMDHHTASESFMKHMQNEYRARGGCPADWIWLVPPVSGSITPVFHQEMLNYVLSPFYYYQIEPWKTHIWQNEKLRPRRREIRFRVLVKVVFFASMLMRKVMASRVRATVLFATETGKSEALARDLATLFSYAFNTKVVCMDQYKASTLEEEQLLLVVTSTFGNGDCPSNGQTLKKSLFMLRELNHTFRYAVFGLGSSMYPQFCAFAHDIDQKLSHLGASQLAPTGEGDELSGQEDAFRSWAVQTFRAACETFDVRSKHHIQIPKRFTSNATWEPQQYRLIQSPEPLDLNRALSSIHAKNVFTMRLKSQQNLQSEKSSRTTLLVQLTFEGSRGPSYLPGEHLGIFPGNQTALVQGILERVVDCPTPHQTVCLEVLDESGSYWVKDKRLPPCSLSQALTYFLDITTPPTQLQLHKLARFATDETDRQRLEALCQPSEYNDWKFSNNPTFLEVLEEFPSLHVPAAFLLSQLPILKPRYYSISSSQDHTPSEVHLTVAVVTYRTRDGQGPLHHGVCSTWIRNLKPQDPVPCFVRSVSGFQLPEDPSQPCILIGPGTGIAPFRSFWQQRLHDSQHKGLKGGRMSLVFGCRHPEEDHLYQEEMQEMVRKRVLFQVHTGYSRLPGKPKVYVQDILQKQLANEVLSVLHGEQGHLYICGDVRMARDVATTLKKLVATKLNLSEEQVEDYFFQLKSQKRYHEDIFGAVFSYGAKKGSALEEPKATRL
Kind of assay: The concentration required for inhibition of Inducible nitric oxide synthase in mouse. The method in brief: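 Enzyme was commercially purchased recombinant mouse iNOS, tested for inhibition by the test compounds.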

In assay [4] the target is T3, Nitric oxide synthase, inducible. Kind of assay: Concentration required to inhibit human Inducible nitric oxide synthase over expressed in A549 cells. The assay is classed as cell-based. The method in brief:
as §1

Assay [5] has as its system Mus musculus. Kind of assay: The dose required for 50% inhibition of NOx accumulation in mice induced by LPS treatment after subcutaneous administration. The assay is classed as functional. Particulars: sc, read-out: ID50 (the source's name).
Assay [6] deals with Mus musculus. Kind of assay: Maximum tolerated dose (MTD) at which no death was observed within 24 hr after intravenous administration. Format: functional. In short, it runs like this: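 Normal mice (mouse acute toxicity) given a single intravenous dose of test compound. MTD taken as the maximum dose at which no death was observed within 24 h after injection.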
Assay [7] is described as follows: Ratio of MTD/ID50 for NOx accumulation in mice. Format: functional. In short, it runs like this: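 Balb/c mice, 7 weeks old, got LPS 10 mg/kg iv, then test compound or saline sc 3 h later. Plasma was taken from the abdominal aorta at 6 h, and NOx accumulated over 3 h was measured. ID50 is the sc dose halving LPS-induced NOx. MTD is the highest iv dose in normal mice with no death within 24 h. Ratio is MTD/ID50.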

Assay [8] addresses Nitric oxide synthase (inducible and endothelial) (Homo sapiens) (UniProt P35228+P29474). Kind of assay: Selectivity was evaluated as the rate of the IC50 values for heNOS and hiNOS. Format: protein assay.

T3 sequence (P35228 whole entry): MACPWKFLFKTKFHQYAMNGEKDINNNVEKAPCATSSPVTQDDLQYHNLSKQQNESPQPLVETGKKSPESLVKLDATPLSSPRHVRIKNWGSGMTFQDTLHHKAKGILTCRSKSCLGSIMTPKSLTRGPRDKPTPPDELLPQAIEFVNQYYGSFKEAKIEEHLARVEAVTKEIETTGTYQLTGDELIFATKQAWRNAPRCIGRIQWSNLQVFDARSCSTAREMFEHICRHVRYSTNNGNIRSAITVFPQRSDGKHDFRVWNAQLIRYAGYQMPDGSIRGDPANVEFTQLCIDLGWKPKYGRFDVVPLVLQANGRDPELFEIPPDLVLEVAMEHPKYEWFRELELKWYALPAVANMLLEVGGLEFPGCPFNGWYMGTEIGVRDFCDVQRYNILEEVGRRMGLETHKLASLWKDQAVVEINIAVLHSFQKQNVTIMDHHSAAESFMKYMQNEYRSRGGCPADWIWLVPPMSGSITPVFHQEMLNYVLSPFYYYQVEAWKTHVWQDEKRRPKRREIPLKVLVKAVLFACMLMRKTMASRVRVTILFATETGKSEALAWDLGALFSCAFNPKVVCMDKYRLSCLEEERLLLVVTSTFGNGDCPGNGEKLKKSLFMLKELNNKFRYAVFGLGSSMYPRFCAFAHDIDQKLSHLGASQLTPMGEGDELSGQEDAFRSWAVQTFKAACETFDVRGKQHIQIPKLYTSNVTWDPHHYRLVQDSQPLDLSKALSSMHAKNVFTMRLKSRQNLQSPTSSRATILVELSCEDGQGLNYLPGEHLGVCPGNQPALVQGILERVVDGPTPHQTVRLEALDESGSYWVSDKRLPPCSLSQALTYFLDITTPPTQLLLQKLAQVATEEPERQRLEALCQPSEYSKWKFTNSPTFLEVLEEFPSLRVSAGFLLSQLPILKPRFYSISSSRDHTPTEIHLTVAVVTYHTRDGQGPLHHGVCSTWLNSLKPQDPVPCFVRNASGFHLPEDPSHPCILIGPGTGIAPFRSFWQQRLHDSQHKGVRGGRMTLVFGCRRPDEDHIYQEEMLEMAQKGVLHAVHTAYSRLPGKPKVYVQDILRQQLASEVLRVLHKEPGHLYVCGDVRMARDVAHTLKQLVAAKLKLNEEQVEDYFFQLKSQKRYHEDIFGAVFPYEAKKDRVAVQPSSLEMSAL

For `CC1=CC(N)=NC(C)C1` (centres undefined), the IC50 (in general, the concentration at which inhibition is half-maximal) was found to be 240 nM at Nitric oxide synthase 3 and 180 nM in assay [2]. Also, the Ratio in [1] turned out to be 1.3.
On to `CCCC1CC(C)=CC(N)=N1` (centres undefined), for which the values for the IC50 (against Nitric oxide synthase 3; in assay [3]; in assay [4]) were 580 nM, 100 nM and 60 nM, respectively. Further, in the assay with Mus musculus [5], the ED50 came to 0.36 mg/kg. Further, the MTD – broadly, the highest dose tested that stayed within the study's limit of toxicity – with Mus musculus [6] amounted to 5 mg/kg. Further, the results for the Ratio in [7] and in assay [8] were 14 and 9.7, respectively.
`CC1=CC(N)=N[C@@H]2CCCC[C@H]12`: the IC50 amounted to 7400 nM on Nitric oxide synthase 3 and 1400 nM in assay [4]. In addition, the Ratio in assay [8] amounted to 5.3.
In the case of `CCC1=CC(=N)NCC1`, the IC50 worked out at 1500 nM against Nitric oxide synthase 3 and 1200 nM in assay [4]. Further, the Ratio in assay [8] is 1.3.
As for `CC1=CC(N)=NCC1(C)C`, the concentration for half-maximal inhibition (IC50) against Nitric oxide synthase 3 amounted to 2100 nM; in assay [3], 100 nM; in assay [4] it was 420 nM. In addition, the ED50 with Mus musculus [5] came to 0.28 mg/kg. In the assay with Mus musculus [6], this compound displayed an MTD of 20 mg/kg. Moreover, the results for the Ratio in [7] and in assay [8] were 71 and 5, respectively.
In the case of `CC1=C(C)C(N)=NCC1`, the IC50 at Nitric oxide synthase 3 was 320 nM; in [4], 310 nM. The Ratio in assay [8] was 1.
With `CC1=CC(N)=NCC1C` (centres undefined), the IC50 at Nitric oxide synthase 3 was 520 nM; in assay [2], 510 nM. The Ratio in [1] came out at 1.
With `CC1(C)C=CC(N)=NC1`, the results for the 50% inhibitory concentration (IC50) (at Nitric oxide synthase 3; in [4]) were 31000 nM and 2800 nM, respectively. For the same compound, the Ratio in assay [8] is 11.1.
As to `C=CCC1CC(C)=CC(N)=N1` (centres undefined), the IC50 in assay [3] was determined as 25 nM. Besides, the ED50 with Mus musculus [5] worked out at 0.16 mg/kg. In the assay on Mus musculus [6], this compound gave an MTD of 5 mg/kg. For the same compound, the Ratio in assay [8] was 7.2.
`CC1=CC(N)=NCC1`: the IC50 against Nitric oxide synthase 3 came to 230 nM; in assay [3] it was 22 nM; in assay [4] it was 200 nM. In the assay on Mus musculus [5], the ED50 turned out to be 0.16 mg/kg. In the assay with Mus musculus [6], this compound had an MTD of 20 mg/kg. The Ratio amounted to 130 in assay [7] and 1.2 in [8].
Turning to `CC1=CCN=C(N)C1`, the IC50 worked out at 440 nM at Nitric oxide synthase 3 and 700 nM in assay [4]. In addition, the Ratio in [8] was 0.6.
For the compound `CC1=CC(N)=N[C@@H]2CCC[C@H]12`, the IC50 came to 510 nM at Nitric oxide synthase 3 and 170 nM in [4]. Further, the Ratio in [8] was found to be 3.
